Columns and labels:
[1] = target: T1, Serotonin 3 (5-HT3) receptor (Rattus norvegicus, UniProt P35563+Q9JJ16); assay: In vitro displacement of [3H]ICS-205-930 from 5-hydroxytryptamine 3 receptor in cultured NG-108-15 […] cells
T1 sequence (P35563 whole entry): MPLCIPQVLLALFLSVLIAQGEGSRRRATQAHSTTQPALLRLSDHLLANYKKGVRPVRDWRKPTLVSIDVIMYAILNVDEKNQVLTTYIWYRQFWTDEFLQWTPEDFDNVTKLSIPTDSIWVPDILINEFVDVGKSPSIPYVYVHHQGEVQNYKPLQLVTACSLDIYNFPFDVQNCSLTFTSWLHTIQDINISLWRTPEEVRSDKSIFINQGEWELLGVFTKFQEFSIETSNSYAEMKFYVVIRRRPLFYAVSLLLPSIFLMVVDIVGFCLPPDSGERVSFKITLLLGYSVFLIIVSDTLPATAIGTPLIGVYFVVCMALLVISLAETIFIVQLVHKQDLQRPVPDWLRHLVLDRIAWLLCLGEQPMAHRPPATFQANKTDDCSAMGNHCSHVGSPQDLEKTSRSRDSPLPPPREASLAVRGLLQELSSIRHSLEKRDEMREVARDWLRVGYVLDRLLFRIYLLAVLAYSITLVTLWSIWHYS
T1 sequence (Q9JJ16 whole entry): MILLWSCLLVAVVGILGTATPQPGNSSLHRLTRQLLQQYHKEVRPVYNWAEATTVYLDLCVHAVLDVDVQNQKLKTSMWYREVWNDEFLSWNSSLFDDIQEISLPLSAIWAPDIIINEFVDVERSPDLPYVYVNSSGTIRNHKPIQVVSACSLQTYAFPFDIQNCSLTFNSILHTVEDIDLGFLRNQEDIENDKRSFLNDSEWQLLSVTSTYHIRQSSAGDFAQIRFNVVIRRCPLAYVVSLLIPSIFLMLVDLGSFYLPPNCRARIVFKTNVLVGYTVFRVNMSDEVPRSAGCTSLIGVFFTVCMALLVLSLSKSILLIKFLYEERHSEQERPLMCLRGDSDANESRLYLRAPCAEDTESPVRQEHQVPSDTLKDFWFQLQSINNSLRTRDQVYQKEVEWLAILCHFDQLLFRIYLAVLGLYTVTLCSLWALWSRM

Rattus norvegicus [2] = assay: Percent inhibition of serotonin-induced B-J reflex (Bezold-Jarisch reflex)in the right femoral vein of rat at a dose of 50 ug/kg; assay type: functional
Outline: (§1)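 Rats given test compound and serotonin intravenously through a cannula in the right femoral vein. Von Bezold-Jarisch reflex read as blockade of serotonin-induced bradycardia. Otherwise run by a previously published procedure.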

Rattus norvegicus [3] = assay: Percent response to 100 ug/kg serotonin was determined as blockade of serotonin-induced bradycardia in anesthetized rat; assay type: functional
Outline: (§2)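 Rat von Bezold–Jarisch reflex, read as blockade of serotonin-induced bradycardia. Test compound and serotonin were both given iv through a cannula in the right femoral vein.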

Rattus norvegicus [4] = assay: Percent inhibition of serotonin-induced B-J reflex (Bezold-Jarisch reflex)in the right femoral vein of rat at a dose of 10 ug/kg; assay type: functional; outline: as §1
Rattus norvegicus [5] = assay: (§3) Percent inhibition of serotonin-induced B-J reflex (Bezold-Jarisch reflex)in the right femoral vein of rat at a dose of 100 ug/kg; assay type: functional; outline: as §2
Rattus norvegicus [6] = assay: (§4) Percent inhibition of serotonin-induced B-J reflex (Bezold-Jarisch reflex)in the right femoral vein of rat at a dose of 2 ug/kg; assay type: functional; outline: as §1
Rattus norvegicus [7] = assay: as §3; assay type: functional; outline: as §1; remark: listed apart in the source
Rattus norvegicus [8] = assay: Percent inhibition of serotonin-induced B-J reflex (Bezold-Jarisch reflex)in the right femoral vein of rat at a dose of 1 mg/kg po; assay type: functional
Rattus norvegicus [9] = assay: Percent inhibition of serotonin-induced B-J reflex (Bezold-Jarisch reflex)in the right femoral vein of rat at a dose of 20 ug/kg; assay type: functional; outline: as §2
Rattus norvegicus [10] = assay: as §4; assay type: functional; outline: as §2; remark: listed apart in the source

Compound: Cc1[nH]c2ccc(O)cc2c1CCN
- Ki [1]: 1220 nM
- inhibition in vivo at 0.05 mg/kg (Rattus norvegicus [2]): 66%
- Response (Rattus norvegicus [3]): 41%
- inhibition in vivo at 0.01 mg/kg (Rattus norvegicus [4]): 23%

Compound: Cc1nc(Cc2nc(-c3ccccc3)cs2)c[nH]1
- Ki [1]: 226 nM
- Response (Rattus norvegicus [3]): 0%
- inhibition in vivo at 0.1 mg/kg (Rattus norvegicus [5]): 7%

Compound: c1ccc(-c2csc(Cc3c[nH]cn3)n2)cc1
- Ki [1]: 0.99 nM
- inhibition in vivo at 0.002 mg/kg (Rattus norvegicus [6]): 41%
- Response (Rattus norvegicus [3]): 80%

Compound: Cc1nccn1Cc1nc(-c2c[nH]c3ccccc23)cs1
- Ki [1]: > 1000 nM
- Response (Rattus norvegicus [3]): 0%
- inhibition in vivo at 0.1 mg/kg (Rattus norvegicus [5]): 7%

Compound: Cc1[nH]cnc1Cc1nc(-c2c[nH]c3ccccc23)cs1
- Ki [1]: 10.4 nM
- inhibition in vivo at 0.1 mg/kg (Rattus norvegicus [7]): 45%
- Response (Rattus norvegicus [3]): 0%

Compound: Cc1[nH]cnc1Cc1nc(-c2ccccc2)cs1
- Ki [1]: 1.5 nM
- inhibition in vivo at 1 mg/kg (Rattus norvegicus [8]): 67%
- inhibition in vivo at 0.02 mg/kg (Rattus norvegicus [9]): 86%
- inhibition in vivo at 0.002 mg/kg (Rattus norvegicus [6]): 11%
- Response (Rattus norvegicus [3]): 0%

Compound: N=C(N)NCc1nc(-c2c[nH]c3ccccc23)cs1
- Ki [1]: 3.3 nM
- inhibition in vivo at 1 mg/kg (Rattus norvegicus [8]): 0%
- inhibition in vivo at 0.02 mg/kg (Rattus norvegicus [9]): 82%
- Response (Rattus norvegicus [3]): 60%
- inhibition in vivo at 0.002 mg/kg (Rattus norvegicus [10]): 51%

Compound: c1ccc2c(-c3csc(Cc4c[nH]cn4)n3)c[nH]c2c1
- Ki [1]: 14.2 nM
- inhibition in vivo at 0.1 mg/kg (Rattus norvegicus [7]): 63%
- Response (Rattus norvegicus [3]): 14%

Compound: Cc1nccn1CC1CCc2c(c3ccccc3n2C)C1=O (centres undefined) [ONDANSETRON]
- inhibition in vivo at 0.02 mg/kg (Rattus norvegicus [9]): 90%
- Response (Rattus norvegicus [3]): 0%
- inhibition in vivo at 0.002 mg/kg (Rattus norvegicus [10]): 43%

Compound: CN1[C@@H]2CC[C@H]1C[C@@H](OC(=O)c1c[nH]c3ccccc13)C2 [TROPISETRON]
- inhibition in vivo at 0.002 mg/kg (Rattus norvegicus [6]): 76%
- Response (Rattus norvegicus [3]): 0%
